Source: ChEMBL document CHEMBL1158698, “Chinikomycins A and B: isolation, structure elucidation, and biological activity of novel antibiotics from a marine Streptomyces sp. isolate M045” (J Nat Prod, 2005)
Values after ≈ are worked out from the molar mass of the structure shown. Active and inactive are the calls of the source. The calls are words filed in the database; no cut-off is given here.

Assays:
Escherichia coli [1] = assay: Antimicrobial activity against Escherichia coli at 10 ug/plate; assay type: functional
Outline: (§1)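 Agar plate diffusion test. The stated amount of compound is applied per test plate seeded with the named bacterium, alga or fungus. The read-out is the diameter of the growth-inhibition zone, in mm.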

Chlorella sorokiniana [2] = assay: Antimicrobial activity against Chlorella sorokiniana at 10 ug/plate; assay type: functional; outline: as §1
Chlorella vulgaris [3] = assay: Antimicrobial activity against Chlorella vulgaris at 10 ug/plate; assay type: functional; outline: as §1
Bacillus subtilis [4] = assay: Antimicrobial activity against Bacillus subtilis at 10 ug/plate; assay type: functional; outline: as §1
Staphylococcus aureus [5] = assay: Antimicrobial activity against Staphylococcus aureus at 10 ug/plate; assay type: functional; outline: as §1
Candida albicans [6] = assay: Antimicrobial activity against Candida albicans at 10 ug/plate; assay type: functional; outline: as §1
Rhizomucor miehei [7] = assay: Antimicrobial activity against Mucor miehei at 10 ug/plate; assay type: functional; outline: as §1
Desmodesmus subspicatus [8] = assay: Antimicrobial activity against Scenedesmus subspicatus at 10 ug/plate; assay type: functional; outline: as §1
[9] = tested on: Streptomyces viridochromogenes; assay: Antimicrobial activity against Streptomyces viridochromogenes Tu 57 at 10 ug/plate; assay type: functional; outline: as §1
[10] = Antitumor activity against human LXFA 629L cells; assay type: functional, cell-based
[11] = tested on: Encephalomyocarditis virus; assay: Antiviral activity against EMC virus infected in human A549 cells assessed as protection against virus-induced cytopathic effect at 100 ug/ml; assay type: functional, organism-based
[12] = Antitumor activity against human UXF 1138L cells; assay type: functional, cell-based
[13] = Antitumor activity against human LXFL 529L cells; assay type: functional, cell-based
Bacillus subtilis [14] = assay: Antimicrobial activity against Bacillus subtilis at 40 ug/plate; assay type: functional, organism-based; outline: as §1
Desmodesmus subspicatus [15] = assay: Antimicrobial activity against Scenedesmus subspicatus at 40 ug/plate; assay type: functional, organism-based; outline: as §1
Chlorella vulgaris [16] = assay: Antimicrobial activity against Chlorella vulgaris at 40 ug/plate; assay type: functional, organism-based; outline: as §1
[17] = Antitumor activity against human MEXF 462NL cells; assay type: functional, cell-based
[18] = Antitumor activity against human MAXF 401NL cells; assay type: functional, cell-based
[19] = tested on: Streptomyces viridochromogenes; assay: Antimicrobial activity against Streptomyces viridochromogenes Tu 57 at 40 ug/plate; assay type: functional, organism-based; outline: as §1
Chlorella sorokiniana [20] = assay: Antimicrobial activity against Chlorella sorokiniana at 40 ug/plate; assay type: functional, organism-based; outline: as §1
[21] = Antitumor activity against human RXF 944L cells; assay type: functional, cell-based
Escherichia coli [22] = assay: Antimicrobial activity against Escherichia coli at 40 ug/plate; assay type: functional, organism-based; outline: as §1
Candida albicans [23] = assay: Antimicrobial activity against Candida albicans at 40 ug/plate; assay type: functional, organism-based; outline: as §1
Rhizomucor miehei [24] = assay: Antimicrobial activity against Mucor miehei at 40 ug/plate; assay type: functional, organism-based; outline: as §1
Staphylococcus aureus [25] = assay: Antimicrobial activity against Staphylococcus aureus at 40 ug/plate; assay type: functional, organism-based; outline: as §1

SMILES	IC50 [10]	Activity [11]	IC50 [12]	IC50 [13]	Activity (Bacillus subtilis [14])	Activity (Desmodesmus subspicatus [15])	Activity (Chlorella vulgaris [16])	IC50 [17]	IC50 [18]	Activity [19]	Activity (Chlorella sorokiniana [20])	IC50 [21]	Activity (Escherichia coli [22])	Activity (Candida albicans [23])	Activity (Rhizomucor miehei [24])	Activity (Staphylococcus aureus [25])	other results
CCCC[C@@H](C)/C=C(C)/C=C(\C)C(=O)NC1=C[C@@](O)(/C=C/C=C/C=C/C(=O)NC2=C(O)CCC2=O)[C@@H]2O[C@@H]2C1=O [MANUMYCIN A]																	inhibition zone (IZ) (Escherichia coli [1]): 16 mm; inhibition zone (IZ) (Chlorella sorokiniana [2]): 16 mm; inhibition zone (IZ) (Chlorella vulgaris [3]): 16 mm; inhibition zone (IZ) (Bacillus subtilis [4]): 16 mm; inhibition zone (IZ) (Staphylococcus aureus [5]): 16 mm; inhibition zone (IZ) (Candida albicans [6]): 16 mm; inhibition zone (IZ) (Rhizomucor miehei [7]): 16 mm; inhibition zone (IZ) (Desmodesmus subspicatus [8]): 16 mm; inhibition zone (IZ) [9]: 16 mm
CCCC[C@@H](C)/C=C(C)/C=C(\C)C(=O)NC1=CC(=O)C(/C=C/C=C/C=C/C(=O)NC2=C(O)CCC2=O)=C(Cl)C1=O [CHINIKOMYCIN B]	> 6 µg/mL	inactive	> 6 µg/mL	> 6 µg/mL	inactive	inactive	inactive	> 6 µg/mL	3.04 µg/mL (≈ 5.36 µM)	inactive	inactive	> 6 µg/mL	inactive	inactive	inactive	inactive	
CCCC[C@@H](C)/C=C(C)/C=C(\C)C(=O)Nc1cc(O)c(/C=C/C=C/C=C/C(=O)NC2=C(O)CCC2=O)c(Cl)c1O [CHINIKOMYCIN A]	> 6 µg/mL	inactive	> 6 µg/mL	> 6 µg/mL	inactive	inactive	inactive	4.15 µg/mL (≈ 7.29 µM)	2.41 µg/mL (≈ 4.23 µM)	inactive	inactive	4.02 µg/mL (≈ 7.06 µM)	inactive	inactive	inactive	inactive	
